MrgX1 PAM – human MrgX1 positive allosteric modulation, primary screen | AID 588675 | 310,000 tested, 0.63% active | B-score at 10 µM | MrgX1-HEK293, Fluo-4 calcium flux, FDSS; stronger effect = higher value | Q96LB2;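 active means plate-corrected calcium response at least 3 library SD above typical, normal starting fluorescence, not activating the receptor alone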;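 further: compound read alongside a low EC10 to EC30 dose of BAM8-22 agonist; peak minus trough fluorescence over baseline measured at the second addition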
Target sequence (Q96LB2 whole entry, looked up): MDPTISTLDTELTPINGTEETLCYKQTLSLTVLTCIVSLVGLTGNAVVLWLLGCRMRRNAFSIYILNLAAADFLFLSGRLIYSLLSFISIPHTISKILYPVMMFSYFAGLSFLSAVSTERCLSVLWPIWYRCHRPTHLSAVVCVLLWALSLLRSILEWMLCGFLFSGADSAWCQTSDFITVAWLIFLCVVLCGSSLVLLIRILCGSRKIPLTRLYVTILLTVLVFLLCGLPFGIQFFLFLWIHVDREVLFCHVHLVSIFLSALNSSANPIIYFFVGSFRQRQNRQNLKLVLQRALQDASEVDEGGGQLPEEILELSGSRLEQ
MrgX1 antag – antagonists of human MrgX1 receptor; AID 588676; 310,000 tested, 1.3% active; MRGX1-HEK293 calcium flux, Fluo-4, BAM8-22 antagonism; stronger effect = lower value; B-score at 10 µM;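 active means calcium-response B-score plate-corrected more than 3 library SD below zero, starting fluorescence within 5 deviations, no agonist response on first addition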;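 further: peak minus trough fluorescence over baseline after final BAM8-22 challenge near maximal dose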
MrgX1 agonist – agonists of human MrgX1 receptor; AID 588627; B-score at 10 µM; MrgX1-HEK293 cells, Fluo-4 calcium fluorescence, agonist mode; stronger effect = higher value; 310,000 tested, 0.44% active;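 active means calcium response B-score plate-corrected fluorescence ratio at least 3 library SD, with starting fluorescence B-score inside 5 SD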
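Test system: HEK293 cells stably expressing human MrgX1 receptor; Input: fifteen thousand cells per well; Dosing: compound delivered in addition one of three; Schedule: overnight seeding, then 1 h dark dye loading; Technique: Fluo-4 NW calcium fluorescence; Measure: B-scored fluorescence response ratio; Controls: positive and negative controls per plate.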
RGS4 act – RGS4 potentiation or activation | AID 463111 | 310,000 tested, 0.92% active | B-score at 10 µM | HEK293 M3R/inducible RGS4, carbachol calcium flux Fluo4; stronger effect = lower value;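 active means B-score of the integrated calcium signal more than 4 SD below the library mean, with starting fluorescence not abnormally high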;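 further: negative B-score means reduced calcium response which marks RGS4 activation or potentiation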
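System – HEK293 FlpIn-TREx cells, stable M3R, doxycycline-inducible RGS4 · Reagent – ECmax carbachol challenge · Times – compound preincubation 20 min at room temperature before agonist · Technique – Fluo4 fluorescence kinetic imaging of calcium · Measure – B score of integrated Fluo4 ratio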
RGS4 block – human RGS4 inhibition; P49798; HEK293 M3R/RGS4 inducible, Fluo-4 calcium flux; stronger effect = higher value; triggered by carbachol at its EC20; B-score at 10 µM; 310,000 tested, 0.45% active; AID 463165;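 active means B-score, a plate-corrected calcium signal, over three deviations above library mean, with baseline fluorescence within five deviations of library mean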;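 further: RGS4 expression induced by doxycycline in cells with stable M3 receptor; B-score is computed from the integrated fluorescence ratio over baseline after carbachol; higher B-score means a larger calcium signal and so more RGS4 inhibition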
Target sequence (P49798 whole entry, looked up): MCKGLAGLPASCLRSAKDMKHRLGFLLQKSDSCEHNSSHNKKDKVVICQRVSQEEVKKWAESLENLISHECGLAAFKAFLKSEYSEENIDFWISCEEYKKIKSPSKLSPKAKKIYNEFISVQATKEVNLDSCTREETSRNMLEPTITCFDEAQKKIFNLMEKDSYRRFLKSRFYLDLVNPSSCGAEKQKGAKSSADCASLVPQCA
RGS4 block valid – validation of RGS4 inhibitors | calcium response, % at 10 µM | 1,700 tested, 65% active | HEK293 M3R/RGS4, carbachol calcium Fluo-4 fluorescence; carbachol added at its EC20; 0 = buffer wells, 100 = carbachol control | shares compounds with RGS4 block;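 active means duplicate-averaged calcium response above the buffer-only control mean plus 5 SD of those controls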;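 further: integrated fluorescence ratio F max minus min over baseline F0; higher response in RGS4-induced cells means RGS4 inhibition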
M3R Ca ctr – non-induced cell nonspecific activity of RGS4 inhibitors | activity (percent), % at 10 µM | shares compounds with RGS4 block | HEK293 M3R non-induced, carbachol calcium Fluo-4; submaximal (EC20) carbachol stimulus; buffer wells 0%, carbachol control wells 100% | 1,900 tested, 20% active; call rule not given here;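 further: RGS4 induction absent so cells express M3R without RGS4; higher means more calcium signal and flags a non-specific hit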
M3R basal Ca ctr – second counter-screen for RGS4 inhibitors: non-induced cells without carbachol. HEK293 M3R/RGS4 non-induced, Fluo-4 calcium, no carbachol; normalised: buffer wells 0%, carbachol wells 100%. AID 493001. calcium response (agonist-mode artifact), % at 10 µM. 1,900 tested, 22% active. shares compounds with RGS4 block;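 active means duplicate-averaged calcium rise in uninduced cells above buffer wells' mean plus 5 SD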
Starred values were filed as active, the others as inactive. Rows were chosen to be rich in hits. Some 3.5% of all compounds tested hit in one or more screens of this group.

What do the screens show for `COc1ccc(-c2nsc3c(N4CCN(C(=O)c5ccco5)CC4)ncnc23)cc1`?
MrgX1 PAM: inactive; MrgX1 antag: inactive; MrgX1 agonist: inactive; RGS4 act: inactive; RGS4 block: inactive; RGS4 block valid: inactive; M3R Ca ctr: inactive; M3R basal Ca ctr: inactive

How did Cc1cccc(N/N=C(\C(N)=O)C2=NC(C)(C)Cc3ccccc32)c1 do in these assays?
MrgX1 PAM: 13*; MrgX1 antag: inactive; MrgX1 agonist: inactive; RGS4 act: inactive; RGS4 block: inactive; M3R Ca ctr: inactive; M3R basal Ca ctr: inactive

How did Cc1cccnc1NC(=S)NC(=O)c1oc2ccccc2c1C do in these assays?
MrgX1 PAM: inactive; MrgX1 antag: inactive; MrgX1 agonist: inactive; RGS4 act: inactive; RGS4 block: inactive

How did Cc1c(OC(C)C(=O)NCCCN2CCOCC2)ccc2c3c(c(=O)oc12)CCC3 (stereo not given) do in these assays?
MrgX1 PAM: inactive; MrgX1 antag: inactive; MrgX1 agonist: inactive; RGS4 act: inactive; RGS4 block: inactive

What do the screens show for `Cc1ccc(C2=NOC(=O)/C2=C\c2ccccc2)cc1`?
MrgX1 PAM: inactive; MrgX1 antag: inactive; MrgX1 agonist: inactive; RGS4 act: inactive; RGS4 block: inactive

How did Cc1ccc2cc(/C=C/C(=O)c3ccco3)c(Cl)nc2c1 do in these assays?
MrgX1 PAM: inactive; MrgX1 antag: inactive; MrgX1 agonist: inactive; RGS4 act: inactive; RGS4 block: 6*; RGS4 block valid: inactive; M3R Ca ctr: 39%*; M3R basal Ca ctr: inactive

Results for COc1ccc(/C=C/C(=O)c2c(O)ccc3c(C)cc(=O)oc23)cc1 ?
MrgX1 PAM: inactive; MrgX1 antag: inactive; MrgX1 agonist: inactive; RGS4 act: inactive; RGS4 block: inactive; RGS4 block valid: inactive; M3R Ca ctr: inactive; M3R basal Ca ctr: inactive

What do the screens show for `Cn1c(SCC(=O)c2ccc(O)cc2O)nnc1-c1ccccc1`?
MrgX1 PAM: inactive; MrgX1 antag: inactive; MrgX1 agonist: inactive; RGS4 act: inactive; RGS4 block: inactive

What do the screens show for `CC12CC3CC(C)(C1)CC(C(=O)N1CCN(C(=O)c4ccco4)CC1)(C3)C2`?
MrgX1 PAM: inactive; MrgX1 antag: inactive; MrgX1 agonist: inactive; RGS4 act: inactive; RGS4 block: inactive

Results for O=[N+]([O-])c1ccc(N2CCOCC2)cc1O ?
MrgX1 PAM: inactive; MrgX1 antag: inactive; MrgX1 agonist: inactive; RGS4 act: inactive; RGS4 block: inactive

What do the screens show for `COc1ccc(CN(CC(=O)NCc2ccc(F)cc2)C(=O)CCC(=O)Nc2ccccn2)cc1`?
MrgX1 PAM: inactive; MrgX1 antag: inactive; MrgX1 agonist: inactive; RGS4 act: inactive; RGS4 block: inactive

How did Oc1ccc(/C=N/Nc2ccc(C(F)(F)F)cn2)cc1 do in these assays?
MrgX1 PAM: inactive; MrgX1 antag: inactive; MrgX1 agonist: inactive; RGS4 act: inactive; RGS4 block: inactive; M3R Ca ctr: inactive; M3R basal Ca ctr: inactive

How did Cc1ccc(NC(=O)CCNS(=O)(=O)c2ccc3c(c2)CCC(=O)N3)c(Br)c1 do in these assays?
MrgX1 PAM: inactive; MrgX1 antag: inactive; MrgX1 agonist: inactive; RGS4 act: inactive; RGS4 block: inactive

What do the screens show for `COc1cccc(CC(NC(C)=O)C(=O)NC2CCN(S(=O)(=O)c3ccc(NC(C)=O)cc3)CC2)c1OC` (stereo not given)?
MrgX1 PAM: inactive; MrgX1 antag: inactive; MrgX1 agonist: inactive; RGS4 act: inactive; RGS4 block: inactive

What do the screens show for `Cc1ccc(OCC(=O)NNC(=O)c2ccco2)c(C)c1`?
MrgX1 PAM: inactive; MrgX1 antag: inactive; MrgX1 agonist: inactive; RGS4 act: inactive; RGS4 block: 30*; RGS4 block valid: inactive; M3R Ca ctr: inactive; M3R basal Ca ctr: inactive

Results for COC(=O)c1nnn(-c2nonc2N)c1COc1ccc(C=O)cc1OC ?
MrgX1 PAM: inactive; MrgX1 antag: inactive; MrgX1 agonist: inactive; RGS4 act: inactive; RGS4 block: inactive

What do the screens show for `O=c1[nH][nH]c(-c2ccccc2O)c1C(C[N+](=O)[O-])c1ccc(Br)cc1` (stereo not given)?
MrgX1 PAM: inactive; MrgX1 antag: inactive; MrgX1 agonist: inactive; RGS4 act: inactive; RGS4 block: 15*; RGS4 block valid: 32%*; M3R Ca ctr: 36%*; M3R basal Ca ctr: 20%*

How did Cc1[nH]n(-c2ccccc2)c(=O)c1C(C[N+](=O)[O-])c1ccc(Cl)cc1 (stereo not given) do in these assays?
MrgX1 PAM: inactive; MrgX1 antag: inactive; MrgX1 agonist: 32*; RGS4 act: inactive; RGS4 block: 10*; RGS4 block valid: 28%*; M3R Ca ctr: inactive; M3R basal Ca ctr: 11%*

How did Cc1ccc(C(=O)/C=C/C(=O)c2ccc(C)cc2)cc1 do in these assays?
MrgX1 PAM: inactive; MrgX1 antag: inactive; MrgX1 agonist: inactive; RGS4 act: inactive; RGS4 block: inactive; M3R Ca ctr: inactive; M3R basal Ca ctr: inactive

What do the screens show for `COC(=O)c1ccc(OC)c(OC)c1Cl`?
MrgX1 PAM: inactive; MrgX1 antag: inactive; MrgX1 agonist: inactive; RGS4 act: inactive; RGS4 block: 5.8*; RGS4 block valid: 5.5%*; M3R Ca ctr: inactive; M3R basal Ca ctr: inactive

Results for Cc1ccc(/C=C/C(=O)N2CC(C)CC(C)C2)o1 (stereo not given) ?
MrgX1 PAM: inactive; MrgX1 antag: inactive; MrgX1 agonist: inactive; RGS4 act: inactive; RGS4 block: 19*; RGS4 block valid: 31%*; M3R Ca ctr: inactive; M3R basal Ca ctr: inactive

Results for CCCCn1c(=O)[nH]c(=O)c2c1nc(Cn1ncc(Cl)c(Cl)c1=O)n2CCC ?
MrgX1 PAM: inactive; MrgX1 antag: inactive; MrgX1 agonist: inactive; RGS4 act: inactive; RGS4 block: 21*; RGS4 block valid: 34%*; M3R Ca ctr: 56%*; M3R basal Ca ctr: inactive

How did Cc1ccc(SCC(=O)OCC(=O)N(CC(C)C)c2c(N)n(Cc3ccccc3)c(=O)[nH]c2=O)cc1C do in these assays?
MrgX1 PAM: inactive; MrgX1 antag: inactive; MrgX1 agonist: inactive; RGS4 act: inactive; RGS4 block: inactive

Screening results: PubChem BioAssay, Johns Hopkins Ion Channel Center
